These results are taken from ChEMBL document CHEMBL2417509, “Synthesis and biological evaluation of prodigiosene conjugates of porphyrin, estrone and 4-hydroxytamoxifen” (2013).

The test system of this test is MCF7. The experiment in a line: Cytotoxicity against human ER positive MCF7 cells assessed as cell viability at 1 uM after 72 hrs by MTT assay. The class given is functional, cell-based. In a few lines:
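Lines kept in DMEM with 10% fetal bovine serum and 1% penicillin/streptomycin at 37 °C, 5% CO2. Compound applied at 1 µM for 72 h, then standard MTT reduction read-out. Viability given as mean percentage of formazan formed by treated cells relative to mock-treated cells (0.1% DMSO). Run in quadruplicate, standard error, Student's t-test.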
For orientation: Tetrazolium assays rely on reduction of a dye to a coloured formazan, in cell work by metabolically active cells.

The source made the active and inactive calls. The calls are words filed in the database; no cut-off is given here.

Consider `COc1cc(-c2ccc[nH]2)[nH]c1/C=C1\N=C(C)C(C(=O)CCCCC(=O)Oc2ccc3c(c2)CC[C@@H]2[C@@H]3CC[C@]3(C)C(=O)CC[C@@H]23)=C1C`, for which the outcome was inactive. As for `COc1cc(-c2ccc[nH]2)[nH]c1/C=C1\N=C(C)C(C(=O)CCCCCCCCC(=O)Oc2ccc3c(c2)CC[C@@H]2[C@@H]3CC[C@]3(C)C(=O)CC[C@@H]23)=C1C`, the entry is “inactive”.
